In ChEMBL document CHEMBL1921774, “Evaluation of 18F-labeled benzodioxine piperazine-based dopamine D4 receptor ligands: lipophilicity as a determinate of nonspecific binding” (J Med Chem, 2011):
Activity calls are given as the source filed them. No cut-off for these calls is given here.

How the values were obtained:
D(2) dopamine receptor [1] = target: T1, D(2) dopamine receptor (Homo sapiens, UniProt P14416); test: Displacement of [3H]spiperone from human dopamine D2long receptor expressed in CHO cells; type: cell-based
T1 sequence (P14416 whole entry): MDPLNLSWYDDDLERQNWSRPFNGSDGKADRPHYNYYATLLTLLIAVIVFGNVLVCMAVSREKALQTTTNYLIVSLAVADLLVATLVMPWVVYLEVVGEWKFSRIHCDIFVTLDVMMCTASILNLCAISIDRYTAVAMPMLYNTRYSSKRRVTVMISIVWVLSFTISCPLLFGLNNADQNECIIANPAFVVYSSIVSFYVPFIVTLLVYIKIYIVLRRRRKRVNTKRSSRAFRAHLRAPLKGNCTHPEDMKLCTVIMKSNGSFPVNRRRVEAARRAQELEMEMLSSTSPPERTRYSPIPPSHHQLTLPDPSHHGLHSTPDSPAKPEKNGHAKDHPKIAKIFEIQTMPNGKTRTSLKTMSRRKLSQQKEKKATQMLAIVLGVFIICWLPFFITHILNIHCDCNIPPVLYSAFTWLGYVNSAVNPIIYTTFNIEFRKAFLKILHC
How it was run: (§1)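 Membranes from CHO cells stably expressing each receptor, 2–6 μg protein per tube, competed against [³H]spiperone at 0.2 nM final. Competition curves were analyzed by nonlinear regression to give Ki.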

D(2) dopamine receptor [2] = target: T1, D(2) dopamine receptor; test: Displacement of [3H]spiperone from human dopamine D2short receptor expressed in CHO cells; type: cell-based; how it was run: as §1
D(3) dopamine receptor = D(3) dopamine receptor (Homo sapiens, UniProt P35462); test: Displacement of [3H]spiperone from human dopamine D3 receptor expressed in CHO cells; type: cell-based; how it was run: as §1
D(3) dopamine receptor, sequence (P35462 whole entry): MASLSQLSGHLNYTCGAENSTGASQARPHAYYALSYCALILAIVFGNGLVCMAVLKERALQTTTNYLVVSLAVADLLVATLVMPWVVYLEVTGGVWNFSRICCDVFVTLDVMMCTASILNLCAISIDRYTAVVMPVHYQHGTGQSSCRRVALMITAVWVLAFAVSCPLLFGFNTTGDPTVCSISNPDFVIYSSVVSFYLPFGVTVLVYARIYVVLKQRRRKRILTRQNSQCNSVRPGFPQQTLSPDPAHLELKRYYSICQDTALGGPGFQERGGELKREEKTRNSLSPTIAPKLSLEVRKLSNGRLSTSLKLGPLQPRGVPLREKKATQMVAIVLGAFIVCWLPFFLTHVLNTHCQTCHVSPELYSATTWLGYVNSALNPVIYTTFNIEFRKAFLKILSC

D(4) dopamine receptor = target: T2, D(4) dopamine receptor (Homo sapiens, UniProt P21917); test: Displacement of [3H]spiperone from human dopamine D4.4 receptor expressed in CHO cells; type: cell-based; how it was run: as §1
T2 sequence (P21917 whole entry): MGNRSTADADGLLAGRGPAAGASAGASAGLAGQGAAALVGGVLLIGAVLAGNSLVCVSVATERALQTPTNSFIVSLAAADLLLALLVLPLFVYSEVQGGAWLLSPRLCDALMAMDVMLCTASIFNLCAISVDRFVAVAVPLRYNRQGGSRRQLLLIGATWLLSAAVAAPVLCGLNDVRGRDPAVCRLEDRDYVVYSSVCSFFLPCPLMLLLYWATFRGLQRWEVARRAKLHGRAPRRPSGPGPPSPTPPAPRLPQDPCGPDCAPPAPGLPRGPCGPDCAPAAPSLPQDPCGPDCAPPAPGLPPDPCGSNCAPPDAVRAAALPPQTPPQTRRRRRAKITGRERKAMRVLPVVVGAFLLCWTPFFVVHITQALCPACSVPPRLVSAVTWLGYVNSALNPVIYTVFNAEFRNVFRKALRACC

[3] = target: 5-hydroxytryptamine receptor 2A (Sus scrofa, UniProt P50129); test: Displacement of [3H]ketanserin from 5-HT2 receptor in porcine cortical membranes; type: cell membranes
5-hydroxytryptamine receptor 2A, sequence (P50129 whole entry): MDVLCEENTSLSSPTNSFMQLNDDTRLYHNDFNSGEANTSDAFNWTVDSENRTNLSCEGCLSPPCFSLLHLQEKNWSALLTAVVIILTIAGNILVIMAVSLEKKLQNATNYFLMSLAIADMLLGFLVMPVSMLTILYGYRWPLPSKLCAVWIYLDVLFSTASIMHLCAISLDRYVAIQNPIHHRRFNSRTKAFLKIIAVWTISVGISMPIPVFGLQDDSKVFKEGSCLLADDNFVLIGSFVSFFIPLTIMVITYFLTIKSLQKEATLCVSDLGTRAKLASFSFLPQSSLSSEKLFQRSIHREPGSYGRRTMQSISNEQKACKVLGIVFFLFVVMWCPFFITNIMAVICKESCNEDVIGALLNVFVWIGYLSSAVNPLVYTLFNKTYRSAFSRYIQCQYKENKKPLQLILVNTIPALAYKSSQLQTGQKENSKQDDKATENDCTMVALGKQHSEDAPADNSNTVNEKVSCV
How it was run: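 Porcine cerebral cortex homogenate, 110 μg/mL protein per tube, with 0.5 nM [³H]ketanserin. Protein was measured by Lowry. Competition curves were fitted by nonlinear regression.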

[4] = Displacement of [3H]prazosin from adrenergic alpha1 receptor in porcine cortical membranes; type: cell membranes, Sus scrofa
How it was run: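 Porcine cerebral cortex homogenate, 40 μg/mL protein per tube, with 0.2 nM [³H]prazosin. Protein was measured by Lowry. Competition curves were fitted by nonlinear regression.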

Homo sapiens [5] = species: Homo sapiens; test: Selectivity ratio of Ki for human dopamine D2long receptor to Ki for human dopamine D4.4 receptor
Homo sapiens [6] = species: Homo sapiens; test: Selectivity ratio of Ki for human dopamine D2short receptor to Ki for human dopamine D4.4 receptor
Homo sapiens [7] = species: Homo sapiens; test: Selectivity ratio of Ki for human dopamine D3 receptor to Ki for human dopamine D4.4 receptor
CHO10001 = test: Neutral antagonist activity at human dopamine D4.2 receptor expressed in CHO10001 cells assessed as inhibition of [3H]thymidine incorporation relative to quinpirole; type: functional, cell-based
How it was run: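 Growing D4.2-expressing CHO10001 cells were stimulated with test compound and given 0.02 μCi [³H]thymidine per well; incorporation was measured. Data from four dose-response experiments were normalized and pooled to give means per concentration, and compared with the full agonist quinpirole.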

[8] = Lipophilicity, log P of the compound at pH 7.4 by HPLC method; details: buffer
[9] = Octanol-buffer partition coefficient, log P of the compound at pH 7.4 by shake flask method
[10] = target: T3, D(4) dopamine receptor (Rattus norvegicus) (UniProt P30729); test: Binding affinity to dopamine D4 receptor in coliculus of Wistar rat at 5 nmol/L after 30 mins using cresyl violet staining by In vitro autoradiography in presence of 10 uM non-radiolabeled compound
T3 sequence (whole entry): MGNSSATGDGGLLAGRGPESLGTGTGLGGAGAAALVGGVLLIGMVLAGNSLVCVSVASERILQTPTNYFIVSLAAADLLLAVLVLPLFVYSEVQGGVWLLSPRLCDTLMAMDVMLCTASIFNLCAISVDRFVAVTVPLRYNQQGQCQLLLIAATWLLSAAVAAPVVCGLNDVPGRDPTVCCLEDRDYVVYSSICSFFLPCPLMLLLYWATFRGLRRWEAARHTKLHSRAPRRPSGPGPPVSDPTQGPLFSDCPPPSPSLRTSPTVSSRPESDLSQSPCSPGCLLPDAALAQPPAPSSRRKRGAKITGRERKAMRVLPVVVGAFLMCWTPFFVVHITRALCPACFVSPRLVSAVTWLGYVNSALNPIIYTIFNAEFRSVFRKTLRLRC
How it was run: (§2)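 Horizontal 20 μm cryostat sections of brains from Wistar rats (4–6 months, 230–250 g) were used. After a 10 min preincubation in 50 mmol/L Tris-HCl pH 7.4 at 22 °C, slices were incubated 30 min with ¹⁸F-radioligand (5 nmol/L, or 10 nmol/L for one tracer). Nonspecific binding was taken with 10 μmol/L spiperone or cold standard; total binding had DMSO alone. Regions were assigned by cresyl violet staining.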

[11] = target: T3, D(4) dopamine receptor (Rattus norvegicus); test: Binding affinity to dopamine D4 receptor in coliculus of Wistar rat at 10 nmol/L after 30 mins using cresyl violet staining by In vitro autoradiography in presence of 10 uM non-radiolabeled compound; details: tested as the 18F-labelled form; how it was run: as §2
[12] = target: T3, D(4) dopamine receptor (Rattus norvegicus); test: Binding affinity to dopamine D4 receptor in medial nuclei of cerebellum in Wistar rat at 10 nmol/L after 30 mins using cresyl violet staining by In vitro autoradiography in presence of 10 uM non-radiolabeled compound; type: tissue-based; details: tested as the 18F-labelled form; how it was run: as §2
[13] = target: T3, D(4) dopamine receptor (Rattus norvegicus); test: Binding affinity to dopamine D4 receptor in Wistar rat brain slices assessed as nonspecific binding at 10 nmol/L measured after 30 mins by In vitro autoradiography presence of nonradioactive ligand; details: tested as the 18F-labelled form; how it was run: as §2
[14] = Displacement of [3H]WAY100635 from 5-HT1A receptor in porcine cortical membranes
D(1A) dopamine receptor = D(1A) dopamine receptor (Sus scrofa, UniProt P50130); test: Displacement of [3H]SCH23390 from dopamine D1 receptor in porcine striatal membranes
D(1A) dopamine receptor, sequence (P50130 whole entry): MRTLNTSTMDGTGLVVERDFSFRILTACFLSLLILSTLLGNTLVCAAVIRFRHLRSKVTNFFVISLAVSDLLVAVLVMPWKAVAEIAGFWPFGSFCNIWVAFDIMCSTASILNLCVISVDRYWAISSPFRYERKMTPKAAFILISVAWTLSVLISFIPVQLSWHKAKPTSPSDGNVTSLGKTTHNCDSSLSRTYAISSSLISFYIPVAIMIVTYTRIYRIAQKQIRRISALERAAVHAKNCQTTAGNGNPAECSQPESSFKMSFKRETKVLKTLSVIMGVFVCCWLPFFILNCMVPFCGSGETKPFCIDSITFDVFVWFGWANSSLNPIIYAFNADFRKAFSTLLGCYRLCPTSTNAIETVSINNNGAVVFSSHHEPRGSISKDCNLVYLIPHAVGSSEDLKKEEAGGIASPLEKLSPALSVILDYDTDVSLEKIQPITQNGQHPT

[15] = target: T3, D(4) dopamine receptor (Rattus norvegicus); test: Binding affinity to dopamine D4 receptor in medial nuclei of cerebellum in Wistar rat at 5 nmol/L after 30 mins using cresyl violet staining by In vitro autoradiography in presence of 10 uM non-radiolabeled compound; type: tissue-based; details: tested as the 18F-labelled form; how it was run: as §2
[16] = target: T3, D(4) dopamine receptor (Rattus norvegicus); test: Binding affinity to dopamine D4 receptor in Wistar rat hippocampus at 5 nmol/L after 30 mins using cresyl violet staining by In vitro autoradiography in presence of 10 uM non-radiolabeled compound; type: tissue-based; details: tested as the 18F-labelled form; how it was run: as §2
[17] = target: T3, D(4) dopamine receptor (Rattus norvegicus); test: Binding affinity to dopamine D4 receptor in Wistar rat frontal cortex at 5 nmol/L after 30 mins using cresyl violet staining by In vitro autoradiography in presence of 10 uM non-radiolabeled compound; type: tissue-based; details: tested as the 18F-labelled form; how it was run: as §2
[18] = target: T3, D(4) dopamine receptor (Rattus norvegicus); test: Binding affinity to dopamine D4 receptor in Wistar rat striatum at 5 nmol/L after 30 mins using cresyl violet staining by In vitro autoradiography in presence of 10 uM non-radiolabeled compound; details: tested as the 18F-labelled form; how it was run: as §2
[19] = target: T4, D(4) dopamine receptor (Mus musculus) (UniProt P51436); test: Binding affinity to dopamine D4 receptor in NMRI mouse cortex at 20 nmol/L after 30 mins using cresyl violet staining by In vitro autoradiography in presence of 10 uM non-radiolabeled compound; details: tested as the 18F-labelled form
T4 sequence (whole entry): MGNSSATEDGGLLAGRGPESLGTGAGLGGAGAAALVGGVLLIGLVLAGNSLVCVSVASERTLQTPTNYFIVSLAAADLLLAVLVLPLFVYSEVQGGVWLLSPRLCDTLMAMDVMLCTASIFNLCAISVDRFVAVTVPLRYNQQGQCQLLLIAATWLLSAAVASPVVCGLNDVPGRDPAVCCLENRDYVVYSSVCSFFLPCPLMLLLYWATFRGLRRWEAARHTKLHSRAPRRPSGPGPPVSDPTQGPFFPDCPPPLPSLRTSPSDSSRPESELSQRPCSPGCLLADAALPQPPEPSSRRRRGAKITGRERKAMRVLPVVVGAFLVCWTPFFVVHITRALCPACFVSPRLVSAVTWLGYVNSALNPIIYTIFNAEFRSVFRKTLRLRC
How it was run: (§3)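 Sagittal brain slices from female NMRI mice (2–6 months) were preincubated 10 min in 50 mmol/L Tris-HCl pH 7.4 at 22 °C. They were then incubated 30 min with 20 nmol/L [¹⁸F]-ligand plus 10 μmol/L displacer (spiperone or cold standard), or with DMSO alone for total binding. After the ¹⁸F had decayed, regions were identified by cresyl violet staining.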

[20] = target: T4, D(4) dopamine receptor (Mus musculus); test: Binding affinity to dopamine D4 receptor in NMRI mouse hippocampus at 20 nmol/L after 30 mins using cresyl violet staining by In vitro autoradiography in presence of 10 uM non-radiolabeled compound; type: tissue-based; details: tested as the 18F-labelled form; how it was run: as §3
[21] = target: T4, D(4) dopamine receptor (Mus musculus); test: Binding affinity to dopamine D4 receptor in NMRI mouse hippocampus dentate gyrus at 20 nmol/L after 30 mins using cresyl violet staining by In vitro autoradiography in presence of 10 uM non-radiolabeled compound; type: tissue-based; details: tested as the 18F-labelled form; how it was run: as §3
[22] = target: T4, D(4) dopamine receptor (Mus musculus); test: Binding affinity to dopamine D4 receptor in NMRI mouse hippocampus cornu ammonis 3 at 20 nmol/L after 30 mins using cresyl violet staining by In vitro autoradiography in presence of 10 uM non-radiolabeled compound; type: tissue-based; details: tested as the 18F-labelled form; how it was run: as §3
[23] = target: T4, D(4) dopamine receptor (Mus musculus); test: Binding affinity to dopamine D4 receptor in NMRI mouse coliculus at 20 nmol/L after 30 mins using cresyl violet staining by In vitro autoradiography in presence of 10 uM non-radiolabeled compound; details: tested as the 18F-labelled form; how it was run: as §3
[24] = target: T3, D(4) dopamine receptor (Rattus norvegicus); test: Binding affinity to dopamine D4 receptor in Wistar rat thalamus at 5 nmol/L measured after 30 mins; details: tested as the 18F-labelled form; how it was run: as §2
[25] = target: T3, D(4) dopamine receptor (Rattus norvegicus); test: Binding affinity to dopamine D4 receptor in Wistar rat cortex at 5 nmol/L measured after 30 mins; details: tested as the 18F-labelled form; how it was run: as §2

Row | SMILES | Ki (D(2) dopamine receptor [1]) [µM] | Ki (D(2) dopamine receptor [2]) [µM] | Ki (D(3) dopamine receptor) [µM] | Ki (D(4) dopamine receptor) [nM] | Ki [3] [µM] | Ki [4] [µM] | Ratio Ki (Homo sapiens [5]) | Ratio Ki (Homo sapiens [6]) | Ratio Ki (Homo sapiens [7]) | Activity (CHO10001) | logP [8] | logD [9] | Activity [11] | Ki [14] [µM] | Ki (D(1A) dopamine receptor) [µM] | other results
1 | Oc1cc(CN2CCN(c3ccc4c(c3)OCCO4)CC2)ccc1F | 9 | 6.1 | 4.2 | 7.3 | 2.3 | 3 | 1300 | 830 | 590 | Active | 1.7 | 1.78 | Active | 6.2 | 15 | Activity ([10]; 10 nmol/L, in the assay text read “10 nmol/L” for “5 nmol/L”, tested as the 18F-labelled form): Active; Activity [12]: Active; Activity [13]: 33%
2 | COc1cc(CN2CCN(c3ccc4c(c3)OCCO4)CC2)ccc1F | 17 | 16 | 5.9 | 4.2 | 4.2 | 3.3 | 4000 | 3800 | 1400 | Active | 2.44 | 2.33 | – | 5.6 | 23 | –
3 | Fc1ccc(CN2CCN(c3ccc4c(c3)OCCO4)CC2)cc1 | 7.6 | 5.7 | 3.9 | 1.1 | 7 | 4 | 6700 | 5000 | 3600 | Active | 2.71 | – | – | 5.2 | 19 | –
4 | Fc1ccc(CN2CCN(c3ccc4c(c3)OCCO4)CC2)cn1 | 29 | 45 | 17 | 15 | 5.8 | 11 | – | – | – | Active | – | – | Active | 21 | 35 | Activity ([10]; 10 nmol/L, tested as the 18F-labelled form, in the assay text read “10 nmol/L” for “5 nmol/L”): Active; Activity [15]: Active; Activity [16]: inactive; Activity [17]: inactive; Activity [18]: Active; Activity [19]: Active; Activity [20]: Active; Activity [21]: Active; Activity [22]: Active; Activity [23]: Active; Activity [24]: Active; Activity [25]: Active
